Values after ≈ are worked out from the molar mass of the structure shown.
Legend:
[1] = molecular target: T1, Beta-ketoacyl-[acyl-carrier-protein] synthase III (Enterococcus faecalis (strain ATCC 700802 / V583), UniProt Q820T1); assay: Inhibitory concentration against Enterococcus faecalis beta-Ketoacyl-acyl carrier protein synthase III
T1 sequence (Q820T1 whole entry): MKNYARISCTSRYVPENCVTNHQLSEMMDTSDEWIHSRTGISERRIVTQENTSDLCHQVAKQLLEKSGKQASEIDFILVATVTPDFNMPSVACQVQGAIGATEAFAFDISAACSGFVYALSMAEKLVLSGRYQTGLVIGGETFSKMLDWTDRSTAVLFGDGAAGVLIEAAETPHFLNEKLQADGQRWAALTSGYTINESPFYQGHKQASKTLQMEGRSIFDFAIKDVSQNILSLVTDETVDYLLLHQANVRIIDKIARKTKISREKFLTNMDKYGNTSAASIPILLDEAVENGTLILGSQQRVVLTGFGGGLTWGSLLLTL
Method in brief: (§1)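 Coupled FabD/FabH radiometric assay with His-tagged or tagless FabH expressed in E. coli BL21(DE3). The mix held 100 mM sodium phosphate pH 7.0, 2 mM DTT, 1 mM MgCl₂, 12.5 µM E. coli holo-ACP, 10 nM FabD and 3-5 nM FabH. Malonyl-CoA was added for 1 min, then acetyl-CoA plus [³H]acetyl-CoA, NADH and NADPH for 19 min. TCA-precipitated protein was counted by liquid scintillation; DMSO ≤2% final.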

Streptococcus pyogenes = assay: Minimum inhibitory concentration against Streptococcus pyogenes NZ131; type: functional
[2] = Minimum inhibitory concentration against Enterococcus faecalis VRE 583; type: functional, Enterococcus faecalis V583
Staphylococcus aureus = assay: Minimum inhibitory concentration against Staphylococcus aureus MRSA 703; type: functional
Escherichia coli = assay: Minimum inhibitory concentration against Escherichia coli TolC- mutant in presence of membrane permeablizing agent polymyxin B; type: functional
Neisseria meningitidis = assay: Minimum inhibitory concentration against Neisseria meningitides MC58 in presence of membrane permeablizing agent polymyxin B; type: functional
Streptococcus pneumoniae = assay: Minimum inhibitory concentration against Streptococcus pneumonia ATCC 6301; type: functional
[3] = molecular target: T2, Beta-ketoacyl-[acyl-carrier-protein] synthase III (Haemophilus influenzae (strain ATCC 51907 / DSM 11121 / KW20 / Rd), UniProt P43711); assay: Inhibitory concentration against Haemophilus influenzae beta-Ketoacyl-acyl carrier protein synthase III; method in brief: as §1
T2 sequence (P43711 whole entry): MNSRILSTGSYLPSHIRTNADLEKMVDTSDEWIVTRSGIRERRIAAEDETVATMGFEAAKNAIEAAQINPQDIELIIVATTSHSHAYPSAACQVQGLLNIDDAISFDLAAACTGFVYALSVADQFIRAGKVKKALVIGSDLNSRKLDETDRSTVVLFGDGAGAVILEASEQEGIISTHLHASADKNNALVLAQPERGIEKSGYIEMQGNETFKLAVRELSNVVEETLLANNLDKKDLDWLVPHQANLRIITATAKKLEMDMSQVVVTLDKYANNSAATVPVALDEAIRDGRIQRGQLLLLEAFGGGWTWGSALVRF

[4] = molecular target: T3, Beta-ketoacyl-[acyl-carrier-protein] synthase III (Streptococcus pyogenes serotype M3 (strain ATCC BAA-595 / MGAS315), UniProt P0DB00); assay: Inhibitory concentration against Streptococcus pyogenes beta-Ketoacyl-acyl carrier protein synthase III
T3 sequence (P0DB00 whole entry): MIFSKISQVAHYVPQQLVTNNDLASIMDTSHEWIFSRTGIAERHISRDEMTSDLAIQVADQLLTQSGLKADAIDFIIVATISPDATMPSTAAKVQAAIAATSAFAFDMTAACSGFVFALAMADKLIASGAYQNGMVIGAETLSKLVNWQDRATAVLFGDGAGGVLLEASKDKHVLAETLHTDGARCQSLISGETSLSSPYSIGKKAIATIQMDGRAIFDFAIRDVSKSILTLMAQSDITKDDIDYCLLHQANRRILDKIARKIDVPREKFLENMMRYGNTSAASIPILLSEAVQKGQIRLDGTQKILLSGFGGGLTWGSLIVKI
Method in brief: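 S. pyogenes FabH (10 nM, His-tagged or tagless, expressed in E. coli BL21(DE3)) was run in a coupled assay with 10 nM FabD, 12.5 µM holo-ACP, 100 mM sodium phosphate pH 7.0, 2 mM DTT and 1 mM MgCl₂. Malonyl-CoA was added for 1 min, then [³H]acetyl-CoA/acetyl-CoA with NADH and NADPH for 19 min. The reaction was stopped with cold TCA and the pellet read by scintillation. Inhibitor DMSO ≤2%.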

[5] = molecular target: T4, Beta-ketoacyl-[acyl-carrier-protein] synthase III (Staphylococcus aureus subsp. aureus Mu50, UniProt P68795); assay: Inhibitory concentration against Staphylococcus aureus beta-Ketoacyl-acyl carrier protein synthase III
T4 sequence (P68795 whole entry): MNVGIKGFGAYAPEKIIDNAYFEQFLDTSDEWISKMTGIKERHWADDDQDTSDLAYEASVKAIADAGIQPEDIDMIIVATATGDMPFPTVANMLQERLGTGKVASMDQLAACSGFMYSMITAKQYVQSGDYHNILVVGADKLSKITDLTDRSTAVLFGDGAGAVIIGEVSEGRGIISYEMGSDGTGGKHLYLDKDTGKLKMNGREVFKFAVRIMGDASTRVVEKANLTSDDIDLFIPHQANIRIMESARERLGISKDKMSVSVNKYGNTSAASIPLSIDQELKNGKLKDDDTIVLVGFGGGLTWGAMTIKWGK
Method in brief: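 Coupled FabD/FabH radiometric assay, 100 µL final, pH 7.0: 100 mM sodium phosphate, 2 mM DTT, 1 mM MgCl2, 12.5 µM E. coli holo-ACP, 10 nM FabD, 20 nM S. aureus FabH (His-tagged or tagless, expressed in E. coli BL21(DE3)). FabD started with malonyl-CoA for 1 min. Acetyl-CoA plus [3H]acetyl-CoA, NADH and NADPH then added; FabH reaction 19 min. Stopped with TCA; pellet counted by liquid scintillation. DMSO ≤2% final.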

| IC50 [1] [µM] | MIC (Streptococcus pyogenes) [µg/mL] | MIC [2] [µg/mL] | MIC (Staphylococcus aureus) [µg/mL] | MIC (Escherichia coli) [µg/mL] | MIC (Neisseria meningitidis) [µg/mL] | MIC (Streptococcus pneumoniae) [µg/mL] | Structure (SMILES) | other results |
| --- | --- | --- | --- | --- | --- | --- | --- | --- |
| 11.4 | – | – | – | – | – | – | CCN(CC)S(=O)(=O)c1cc(C(=O)Nc2ccccc2C(=O)O)ccc1OC | – |
| 38 | – | – | – | – | – | – | CC1CN(c2ccc(C(=O)Nc3ccccc3C(=O)O)cc2Oc2ccccc2)CC(C)N1 (centres undefined) | – |
| 1.2 | – | – | – | – | – | – | O=C(Nc1ccccc1C(=O)O)c1ccc(N2CCSCC2)c(Oc2ccccc2)c1 | – |
| 0.16 | 2.8 (≈ 6.29 µM) | 11.3 (≈ 25.4 µM) | 5.6 (≈ 12.6 µM) | 0.7 | 0.36 | 2.8 (≈ 6.29 µM) | O=C(Nc1ccccc1C(=O)O)c1ccc(-c2ccc(F)cc2F)c(Oc2ccccc2)c1 | – |
| 2.1 | – | – | – | – | – | – | O=C(O)c1ccc(-c2ccc(C(=O)Nc3ccccc3C(=O)O)cc2Oc2ccccc2)cc1 | – |
| 3.8 | – | – | – | – | – | – | O=C(Nc1ccccc1C(=O)O)c1ccc(F)c(Oc2ccccc2)c1 | – |
| 5 | – | – | – | – | – | – | O=C(Nc1ccccc1C(=O)O)c1cccc(Oc2ccc(F)cc2)c1 | – |
| 4.4 | – | – | – | – | – | – | O=C(O)c1ccc(Oc2cccc(C(=O)Nc3ccccc3C(=O)O)c2)cc1 | – |
| > 1000 | – | – | – | – | – | – | O=C(Nc1ncccc1C(=O)O)c1cccc(Oc2ccccc2)c1 | – |
| 0.41 | – | – | – | – | – | – | O=C(Nc1cccc(O)c1C(=O)O)c1cccc(Oc2ccccc2)c1 | – |
| 0.16 | – | – | – | – | – | – | Cc1ccc(-c2ccc(C(=O)Nc3ccccc3C(=O)O)cc2Oc2ccccc2)cc1 | – |
| 0.25 | 1.4 (≈ 3.06 µM) | 5.6 (≈ 12.2 µM) | 5.6 (≈ 12.2 µM) | 0.7 | 0.7 | 2.8 (≈ 6.11 µM) | Cc1cc(-c2ccc(C(=O)Nc3ccccc3C(=O)O)cc2Oc2ccccc2)ccc1Cl | – |
| 0.27 | 2.8 (≈ 6.3 µM) | 11.3 (≈ 25.4 µM) | 5.6 (≈ 12.6 µM) | 5.6 | 2.8 | 2.8 (≈ 6.3 µM) | CC1CC(C)CN(c2ccc(C(=O)Nc3ccccc3C(=O)O)cc2Oc2ccccc2)C1 (centres undefined) | – |
| 160 | – | – | – | – | – | – | CCN(CC)S(=O)(=O)c1cc(C(=O)Nc2ccccc2C(=O)O)cc(C)c1Br | – |
| 2.1 | – | – | – | – | – | – | CCN(CC)S(=O)(=O)c1cc(C(=O)Nc2ccccc2C(=O)O)ccc1OCC1CCCC1 | – |
| 0.24 | 2.8 (≈ 6.34 µM) | 2.8 (≈ 6.34 µM) | 5.6 (≈ 12.7 µM) | 0.7 | 0.7 | 0.7 (≈ 1.59 µM) | Cc1cc(-c2ccc(C(=O)Nc3ccccc3C(=O)O)cc2Oc2ccccc2)ccc1F | – |
| 0.33 | – | – | – | – | – | – | O=C(Nc1ccccc1C(=O)O)c1ccc(-c2ccc(F)c(F)c2)c(Oc2ccccc2)c1 | – |
| 6 | – | – | – | – | – | – | O=C(Nc1cccc(F)c1C(=O)O)c1cccc(Oc2ccccc2)c1 | – |
| 3.7 | – | – | – | – | – | – | O=C(O)c1cccc(Oc2cccc(C(=O)Nc3ccccc3C(=O)O)c2)c1 | – |
| 10 | – | – | – | – | – | – | O=C(Nc1ccccc1C(=O)O)c1cccc(Oc2ccncc2)c1 | – |

| Structure (SMILES) | IC50 [1] [µM] | MIC (Streptococcus pyogenes) [µg/mL] | MIC [2] [µg/mL] | MIC (Staphylococcus aureus) [µg/mL] | MIC (Escherichia coli) [µg/mL] | MIC (Neisseria meningitidis) [µg/mL] | MIC (Streptococcus pneumoniae) [µg/mL] | other results |
| --- | --- | --- | --- | --- | --- | --- | --- | --- |
| CS(=O)(=O)c1ccc(-c2ccc(C(=O)Nc3ccccc3C(=O)O)cc2Oc2ccccc2)cc1 | 0.028 | 22 (≈ 45.1 µM) | > 45 | 45 (≈ 92.3 µM) | 5.6 | 5.6 | 45 (≈ 92.3 µM) | IC50 [3]: > 100 µM; IC50 [4]: 0.003 µM; IC50 [5]: 24 µM |
| O=C(Nc1cccc(O)c1C(=O)O)c1ccc(Br)c(Oc2ccccc2)c1 | 0.062 | 11.3 (≈ 26.4 µM) | > 45 | 45 (≈ 105 µM) | 2.8 | 2.8 | 45 (≈ 105 µM) | IC50 [3]: 20 µM; IC50 [4]: 0.034 µM; IC50 [5]: 12.3 µM |
| O=C(Nc1cccc(O)c1C(=O)O)c1ccc(-c2ccccc2)c(Oc2ccccc2)c1 | 0.004 | 5.6 (≈ 13.2 µM) | > 45 | 22 (≈ 51.7 µM) | 1.4 | 1.4 | 22 (≈ 51.7 µM) | IC50 [3]: 2.4 µM; IC50 [4]: 0.004 µM; IC50 [5]: 3.8 µM |
